In brackets after ≈: the same amount, converted by molar mass. Activity calls are given as the source filed them. No cut-off for these calls is given here.
Columns and labels:
Aspergillus nidulans = assay: Antifungal activity against Aspergillus nidulans ATCC 38163 after 48 hrs by microbroth dilution method; format: functional; conditions: ATCC 38163, 48 h
Summary of the method: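 Filamentous fungus MIC by broth microdilution, run in duplicate. All compounds are read as MIC-0 (complete inhibition).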

[1] = Hemolytic activity against mouse RBC at 100 to 500 ug/ml after 60 mins; format: ADME, cell-based; conditions: erythrocyte, 1 h
A549 = assay: Cytotoxicity against human A549 cells after 24 hrs by resazurin assay; format: cell-based; conditions: human, a549, 24 h
[2] = Cytotoxicity against human BEAS2B cells after 24 hrs by resazurin assay; format: cell-based, BEAS-2B; conditions: human, beas-2b
Klebsiella pneumoniae = assay: Antibacterial activity against Klebsiella pneumoniae ATCC 27736 by microdilution method; format: functional
Summary of the method: (§1)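 Broth microdilution MIC against the named bacterial strain, reported in μg/mL; each determination run at least in duplicate.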

[3] = Activity of AAC(3)-4 (unknown origin) assessed as compound acetylation activity by Ellman's method
Bacillus subtilis = assay: Antibacterial activity against Bacillus subtilis 168 by microdilution method; format: functional; conditions: subsp. subtilis str. 168; summary of the method: as §1
Listeria monocytogenes = assay: Antibacterial activity against Listeria monocytogenes ATCC 19115 by microdilution method; format: functional; summary of the method: as §1
Staphylococcus aureus [4] = assay: Antibacterial activity against methicillin-resistant Staphylococcus aureus by microdilution method; format: functional
Summary of the method: (§2)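 Broth microdilution MIC, in μg/mL, against a panel of Gram-positive and Gram-negative strains. Run at least in duplicate.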

[5] = test system: Mycolicibacterium smegmatis; assay: Antibacterial activity against Mycobacterium smegmatis MC2 155 by microdilution method; format: functional; conditions: str. MC2 155; summary of the method: as §2
Staphylococcus aureus [6] = assay: Antibacterial activity against Staphylococcus aureus ATCC 29213 by microdilution method; format: functional; summary of the method: as §1
Staphylococcus aureus [7] = assay: Antibacterial activity against Staphylococcus aureus NRS382 (USA 100) by microdilution method; format: functional; summary of the method: as §1
Staphylococcus aureus [8] = assay: Antibacterial activity against Staphylococcus aureus NRS383 (USA 200) by microdilution method; format: functional; summary of the method: as §1
Staphylococcus aureus [9] = assay: Antibacterial activity against Staphylococcus aureus NRS385 (USA 300) by microdilution method; format: functional; summary of the method: as §2
Staphylococcus aureus [10] = assay: Antibacterial activity against Staphylococcus aureus NRS22 (USA 600) by microdilution method; format: functional; summary of the method: as §1
[11] = test system: Staphylococcus epidermidis; assay: Antibacterial activity against Staphylococcus epidermidis ATCC 12228 by microdilution method; format: functional; summary of the method: as §1
Enterococcus = assay: Antibacterial activity against vancomycin-resistant Enterococcus by microdilution method; format: functional; summary of the method: as §2
Acinetobacter baumannii = assay: Antibacterial activity against Acinetobacter baumannii ATCC 19606 by microdilution method; format: functional; summary of the method: as §1
Enterobacter cloacae = assay: Antibacterial activity against Enterobacter cloacae ATCC 13047 by microdilution method; format: functional; summary of the method: as §1
Escherichia coli = assay: Antibacterial activity against Escherichia coli MC1061 by microdilution method; format: functional; summary of the method: as §2
Pseudomonas aeruginosa = assay: Antibacterial activity against Pseudomonas aeruginosa ATCC 27853 by microdilution method; format: functional; summary of the method: as §1
Salmonella enterica = assay: Antibacterial activity against Salmonella enterica ATCC 14028 by microdilution method; format: functional; summary of the method: as §1
[12] = test system: Bacillus subtilis subsp. subtilis str. 168; assay: Activity of Bacillus subtilis 168 APH(2'')-1a assessed as compound phosphorylation activity by Ellman's method
[13] = Activity of AAC(6')-1e/APH(2'')-1a (unknown origin) assessed as compound acetylation activity by Ellman's method
Serratia marcescens = assay: Activity of Serratia marcescens AAC(6')-2d assessed as compound acetylation activity by Ellman's method
[14] = test system: Mycobacterium tuberculosis; assay: Activity of Mycobacterium tuberculosis AAC(2')-1c assessed as compound acetylation activity by Ellman's method
[15] = test system: Mycobacterium tuberculosis; assay: Activity of Mycobacterium tuberculosis Eis assessed as compound acetylation activity by Ellman's method
Candida albicans [16] = assay: Antifungal activity against azole-resistant Candida albicans ATCC 10231 after 48 hrs by microbroth dilution method; format: functional; conditions: ATCC 10231, 48 h
Summary of the method: (§3)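 Yeast MIC by broth microdilution, run in duplicate. The aminoglycoside compounds are read as MIC-0 (complete inhibition). Azoles are read as MIC-2 (50% inhibition).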

Candida albicans [17] = assay: Antifungal activity against azole-resistant Candida albicans ATCC 64124 after 48 hrs by microbroth dilution method; format: functional; conditions: ATCC 64124, 48 h; summary of the method: as §3
Candida albicans [18] = assay: Antifungal activity against azole-susceptible Candida albicans ATCC MYA-2876 after 48 hrs by microbroth dilution method; format: functional; conditions: ATCC MYA-2876, 48 h; summary of the method: as §3
Candida albicans [19] = assay: Antifungal activity against azole-resistant Candida albicans ATCC 90819 after 48 hrs by microbroth dilution method; format: functional; conditions: ATCC 90819, 48 h; summary of the method: as §3
Candida albicans [20] = assay: Antifungal activity against azole-susceptible Candida albicans ATCC MYA-2310 after 48 hrs by microbroth dilution method; format: functional; conditions: ATCC MYA-2310, 48 h; summary of the method: as §3
Candida albicans [21] = assay: Antifungal activity against azole-resistant Candida albicans MYA-1237 after 48 hrs by microbroth dilution method; format: functional; conditions: MYA-1237, 48 h; summary of the method: as §3
Candida albicans [22] = assay: Antifungal activity against azole-resistant Candida albicans MYA-1003 after 48 hrs by microbroth dilution method; format: functional; conditions: MYA-1003, 48 h; summary of the method: as §3

Compound	MIC (Aspergillus nidulans)	Activity [1]	Activity (A549)	Activity [2]	MIC (Klebsiella pneumoniae)	Activity [3]	MIC (Bacillus subtilis)	MIC (Listeria monocytogenes)	MIC [5]	MIC (Staphylococcus aureus [6])	MIC (Staphylococcus aureus [9])	MIC [11]	MIC (Acinetobacter baumannii)	MIC (Enterobacter cloacae)	MIC (Escherichia coli)	MIC (Salmonella enterica)	Activity [12]	Activity [13]	Activity (Serratia marcescens)	Activity [14]	other results
CCCCCCCCCCCCSC[C@H]1O[C@H](O[C@@H]2[C@@H](O)[C@H](O[C@H]3O[C@H](CN)[C@@H](O)C[C@H]3N)[C@@H](N)C[C@H]2N)[C@H](O)[C@@H](N)[C@@H]1O	7.8 µg/mL (≈ 12 µM)																				
CCCCCCCCCCCCCCSC[C@H]1O[C@H](O[C@@H]2[C@@H](O)[C@H](O[C@H]3O[C@H](CN)[C@@H](O)C[C@H]3N)[C@@H](N)C[C@H]2N)[C@H](O)[C@@H](N)[C@@H]1O	7.8 µg/mL (≈ 11.5 µM)																				
CCCCCCCCSC[C@H]1O[C@H](O[C@@H]2[C@@H](O)[C@H](O[C@H]3O[C@H](CN)[C@@H](O)C[C@H]3N)[C@@H](N)C[C@H]2N)[C@H](O)[C@@H](N)[C@@H]1O	125 µg/mL (≈ 210 µM)																				
CCCCCCCCCCSC[C@H]1O[C@H](O[C@@H]2[C@@H](O)[C@H](O[C@H]3O[C@H](CN)[C@@H](O)C[C@H]3N)[C@@H](N)C[C@H]2N)[C@H](O)[C@@H](N)[C@@H]1O	62.5 µg/mL (≈ 100 µM)																				
CCCCCCCCSC[C@@H]1O[C@@H](O[C@@H]2[C@@H](O)[C@H](O[C@@H]3O[C@@H](CN)[C@H](O)[C@@H](O)[C@@H]3N)[C@@H](N)C[C@H]2N)[C@@H](O)[C@H](N)[C@H]1O (stereo in doubt)	15.6 µg/mL (≈ 25.5 µM)	Non-toxic	Non-toxic	Non-toxic	> 128 µg/mL	inactive	> 128 µg/mL	8 µg/mL (≈ 13.1 µM)	64 µg/mL (≈ 105 µM)	64 µg/mL (≈ 105 µM)	128 µg/mL (≈ 209 µM)	> 128 µg/mL	> 128 µg/mL	> 128 µg/mL	> 128 µg/mL	> 128 µg/mL	inactive	inactive	inactive	inactive	MIC (Staphylococcus aureus [4]): 128 µg/mL (≈ 209 µM); MIC (Staphylococcus aureus [7]): 128 µg/mL (≈ 209 µM); MIC (Staphylococcus aureus [8]): 64 µg/mL (≈ 105 µM); MIC (Staphylococcus aureus [10]): 64 µg/mL (≈ 105 µM); MIC (Enterococcus): 128 µg/mL (≈ 209 µM); MIC (Pseudomonas aeruginosa): 64 µg/mL (≈ 105 µM); Activity [15]: inactive; MIC (Candida albicans [16]): > 125 µg/mL; MIC (Candida albicans [17]): > 125 µg/mL; MIC (Candida albicans [18]): > 125 µg/mL; MIC (Candida albicans [19]): > 125 µg/mL; MIC (Candida albicans [20]): > 125 µg/mL; MIC (Candida albicans [21]): > 125 µg/mL; MIC (Candida albicans [22]): > 125 µg/mL
CCCCCCCCCCSC[C@@H]1O[C@@H](O[C@@H]2[C@@H](O)[C@H](O[C@@H]3O[C@@H](CN)[C@H](O)[C@@H](O)[C@@H]3N)[C@@H](N)C[C@H]2N)[C@@H](O)[C@H](N)[C@H]1O (stereo in doubt)	≤ 1.95 µg/mL	Non-toxic	Non-toxic	Non-toxic	> 128 µg/mL	inactive	128 µg/mL (≈ 200 µM)	2 µg/mL (≈ 3.13 µM)	8 µg/mL (≈ 12.5 µM)	16 µg/mL (≈ 25 µM)	32 µg/mL (≈ 50 µM)	> 128 µg/mL	> 128 µg/mL	> 128 µg/mL	> 128 µg/mL	> 128 µg/mL	inactive	inactive	inactive	inactive	Activity [15]: inactive; MIC (Candida albicans [16]): 125 µg/mL (≈ 195 µM); MIC (Candida albicans [17]): 125 µg/mL (≈ 195 µM); MIC (Candida albicans [18]): 125 µg/mL (≈ 195 µM); MIC (Candida albicans [19]): 125 µg/mL (≈ 195 µM); MIC (Candida albicans [20]): 62.5 µg/mL (≈ 97.7 µM); MIC (Candida albicans [21]): 125 µg/mL (≈ 195 µM); MIC (Candida albicans [22]): 125 µg/mL (≈ 195 µM)
